Reference: publication PMC12079591 (ACS Omega, 2025)
Read-outs that look alike come from different tables or passages of the source.

Tests used:
MDA-MB-231 = experiment: Cell proliferation assay; format: cell-based, human
How it was run: (§1)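 Mycoplasma-negative, STR-authenticated cells were seeded at 4000−6000/well and kept overnight at 37 °C, 5% CO2. Graded test compound concentrations or solvent control were added to triplicate wells. Adherent lines were read by SRB (OD 510 nm) and suspension lines by MTT (OD 570 nm). IC50 was obtained by nonlinear regression. Results are means ± SD (n ≥ 2).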

PC-3 = experiment: Cell proliferation assay; format: cell-based, human
How it was run: as §1

[1] = 1 h postinjection; cited from earlier work
K562/ADR = experiment: Cell proliferation assay, multidrug-resistant K562/ADR; format: cell-based; settings: for IC50: Homo sapiens, K562/Adr, read-out: IC50 K562/ADR; for RF (resistance factor): K562/ADR versus K562
How it was run: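 K562/ADR cells were derived from parental K562 by stepwise increases in ADR concentration. Proliferation was measured by the SRB (adherent) or MTT (suspension) method: 4000−6000 cells/well seeded overnight at 37 °C, 5% CO2, graded test compound in triplicate wells. IC50 was obtained by nonlinear regression. The resistance factor compares K562/ADR with parental K562. Results are means ± SD (n ≥ 2).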

K562 = experiment: Cell proliferation assay; format: cell-based; settings: Homo sapiens, K562, read-out: IC50 K562
How it was run: as §1

[2] = read-out: IC50 MDA-MB-231, breast carcinoma, mean ± SD (n ≥ 2)
[3] = read-out: IC50 PC-3, prostate carcinoma, mean ± SD (n ≥ 2)
[4] = Homo sapiens, MDA-MB-231, read-out: IC50 MDA-MB-231
[5] = Homo sapiens, PC-3, read-out: IC50 PC-3

| Compound | IC50 (MDA-MB-231; [2]) | IC50 (PC-3; [3]) | IC50 (K562/ADR) | IC50 (K562) | RF (resistance factor) (K562/ADR) | further results |
| --- | --- | --- | --- | --- | --- | --- |
| 3-(1,2-Dicarba-closo-dodecarboranyl)-7-methoxychroman-4-one [Compound 1i] | 25.4 ± 7.3 µM | 38 ± 2.79 µM | – | – | – | – |
| 3-(1,2-Dicarba-closo-dodecarboranyl)-7-methoxychromane [Compound 1k] | 35.3 ± 4.78 µM | 35.5 ± 0.98 µM | – | – | – | – |
| 3-(1,2-Dicarba-closo-dodecarboranyl)chromane-4,7-diol [Compound 1l] | 17.9 ± 6.09 µM | 16.6 ± 1.89 µM | – | – | – | – |
| 7-(Benzyloxy)-3-(1,2-dicarba-closo-dodecarboranyl)-4H-chromen-4-one [Compound 1c] | 65.3 ± 5.39 µM | 72.4 ± 1.06 µM | – | – | – | – |
| O=C([O-])CN(CCN(CC(=O)[O-])Cc1cc(CCC(=O)NCCCCCC(=O)NCCCC[C@H](NC(=O)N[C@@H](CCC(=O)O)C(=O)O)C(=O)O)ccc1[O-])Cc1cc(CCC(=O)O)ccc1[O-].[68Ga+3].[OH3+] [^68Ga-PSMA11] | – | – | – | – | – | brain uptake [1]: 0.013 ± 0.004 % ID/g |
| COc1ccc(-c2coc3cc(O)ccc3c2=O)cc1 [formononetin, reference compound] | – | – | – | – | – | IC50 (MDA-MB-231; [4]): > 100 µM; IC50 (PC-3; [5]): > 100 µM |
| O=c1c(-c2ccc(O)cc2)coc2cc(O)cc(O)c12 [genistein, reference compound] | – | – | – | – | – | IC50 (MDA-MB-231; [4]): 36.9 ± 2.81 µM; IC50 (PC-3; [5]): 29.5 ± 8.74 µM |

Further lines, with some results ahead:

| IC50 (MDA-MB-231; [2]) | IC50 (PC-3; [3]) | IC50 (K562/ADR) | IC50 (K562) | Compound | RF (resistance factor) (K562/ADR) | further results |
| --- | --- | --- | --- | --- | --- | --- |
| – | – | 2.84 ± 1.06 µM | 0.0267 ± 0.00082 µM | COc1cccc2c1C(=O)c1c(O)c3c(c(O)c1C2=O)C[C@@](O)(C(=O)CO)C[C@@H]3O[C@H]1C[C@H](N)[C@H](O)[C@H](C)O1 [adriamycin] | 106.35 | – |
| – | – | > 10 µM | 0.00157 ± 0.0015 µM | CC(=O)O[C@H]1C(=O)[C@@]2(C)[C@H]([C@H](OC(=O)c3ccccc3)[C@]3(O)C[C@H](OC(=O)[C@H](O)[C@@H](NC(=O)c4ccccc4)c4ccccc4)C(C)=C1C3(C)C)[C@]1(OC(C)=O)CO[C@@H]1C[C@@H]2O [paclitaxel] | >6000 | RF (resistance factor) (K562/ADR; listed as PTX): over 6000 |
| – | – | 0.326 ± 0.0425 µM | 0.00157 ± 0.00112 µM | CCC1=C[C@@H]2CN(C1)Cc1c([nH]c3ccccc13)[C@@](C(=O)OC)(c1cc3c(cc1OC)N(C)[C@H]1[C@@](O)(C(=O)OC)[C@H](OC(C)=O)[C@]4(CC)C=CCN5CC[C@]31[C@@H]54)C2 [vinorelbine] | 230.86 | – |
